Screening data from PubChem.
Compounds with a hit are over-represented: about 2.3% of the library has one in this group of screens.
FN deposition inh: fibronectin deposition inhibition | AH1F fibroblasts, Alexa488-fibronectin deposition fluorescence, overnight | inhibition, % at 12.6 µM | 0.086% of 350,000 active | AID 743247;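 active = mean inhibition across replicates of 30% or more, regardless of how many single replicates reach that level; inconclusive = mean under 30% yet at least half of replicates reach 30%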;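 also: positive control wells lacked labelled fibronectin entirely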
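Material: AH1F fibroblasts assembling fluorescent fibronectin matrix; amount: 10000 AH1F cells/well; medium: DMEM, 2% serum; reagent: Alexa488-fibronectin, 24 nM final in well; dosing: single compound dose, delivered by pin transfer; incubation: 1 h adhesion, overnight exposure; detection: fluorescence after three HBSS washes, excitation 485 nm, emission 525 nm; measure: fibronectin deposition inhibition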
PGC1a acetyl inh: PGC1a acetylation modulation, inhibitor mode | U2OS PGC1a acetylation, AlphaScreen anti-acetyl-lysine; with virally co-expressed GCN5 acetyltransferase | inhibition, % at 15.6 µM | 0.17% of 350,000 active;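 active = every replicate shows inhibition of at least 40%; inconclusive = mean inhibition at least 40% but some replicate below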;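 also: 0% = neutral control wells and 100% = positive control wells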
EWS-Fli inh: EWS/Fli transcriptional activity inhibition; A673 NR0B1-luciferase reporter, viability-normalised; inhibition, % at 12.6 µM; 0.67% of 350,000 active; AID 651661;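 active = mean inhibition of at least 50% after viability correction, with every replicate also passing that limit; inconclusive = mean reaches 50% but only one of two replicates passes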;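 also: firefly luciferase signal divided by Alamar Blue viability fluorescence both relative to DMSO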
CFTR F508del cor: correctors of CFTR F508del function in bronchial epithelial cells | CFBE cells, YFP halide quenching; stimulated with forskolin plus potentiator P3; % fluorescence drop versus neutral controls | activity (quench increase), % at 7.58 µM | 0.36% of 350,000 active;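 active = mean added fluorescence quench of at least 8% versus neutral control, with both replicates also reaching 8%; inconclusive = only one of the mean or replicate conditions met; inactive = mean below 8% and not both replicates reaching 8%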;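 also: cells transiently co-express mutant CFTR-F508del with the halide-sensitive YFP; corrector assay measuring rescue of mutant channel to the surface after 24 h compound exposure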
HIV Env fusion: inhibitors of HIV Env-mediated cell fusion; AID 651610; 1.1% of 360,000 active; inhibition, % at 12.3 µM; HeLa-JRFL Env/CEM21 cell fusion, luciferase;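 active = mean replicate inhibition score of at least 50 and every replicate individually at or above 50; inconclusive = only one of the two criteria met; inactive = mean below 50 and not all replicates reaching 50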;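 also: 0% = plate neutral controls and 100% = maraviroc near 300 nM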
PAX8 reporter: PAX8 transcriptional activity inhibition; RMG-I TPO-luciferase reporter, SteadyGlo, 24 h; 1.2% of 360,000 active; inhibition, % at 12.6 µM; AID 652154;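 active = mean replicate inhibition at least 60% with every replicate also reaching 60%; inconclusive = only one of the two criteria is met; inactive = mean below 60% and not all replicates reaching 60%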;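 also: luciferase light reporting Pax8 driven TPO promoter activity; plate controls were median of neutral control wells for no effect and mitoxantrone controls for full effect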
* = called active by the depositor; ? = inconclusive; . = no result given; ! = a repeat was not active; [ ] = remark or other dose.

SMILES	FN deposition inh	PGC1a acetyl inh	EWS-Fli inh	CFTR F508del cor	HIV Env fusion	PAX8 reporter
O=C(Nc1ccccc1Cl)c1ccccc1CC(O)(c1ccccc1)c1ccccc1	0	.	7	1	93*	-2
CCc1ccc(S(=O)(=O)/N=C2\C=C(Nc3ccc(O)cc3)C(=O)c3ccccc32)cc1	.	63*	.	.	.	.
CCC1(c2ccccc2)NC(=O)N(CC(=O)Nc2cc(S(=O)(=O)N3CCCCC3)ccc2OC(C)C)C1=O (stereo not drawn)	-6	-4	12	3	98*	25
C[C@@H]1CN([C@@H](C)CO)C(=O)c2cc(N(C)C)ccc2O[C@@H]1CN(C)Cc1ccc(C(=O)Nc2ccccc2N)cc1	.	-3	82*	7	-14[16.7 µM]	46
Cc1ccc(S(=O)(=O)N2CCC(C(=O)Nc3ccc(S(=O)(=O)N4CCCC4)cc3)CC2)cc1C	3	-16	11	6	1	67*
CCCCCN(C(=O)CCc1cn(CCCCC)c2ccccc12)c1ccc(N(C)c2ccccn2)cc1	-4	.	0	-1	23	2
CCCCCN(C(=O)CCc1cn(CCCCC)c2ccccc12)c1ccc(Oc2cccnc2)cc1	14	.	15	-1	58*	-2
C[C@H]1CN([C@@H](C)CO)S(=O)(=O)c2ccc(C#CC3CCCC3)cc2O[C@@H]1CN(C)Cc1cccnc1	9	-2	19	-1	21[16.7 µM]	98*
O=C(CCN1C(=O)/C(=C/c2ccccc2)SC1=S)Nc1cccnc1	1	.	-5	-1	-3	5
COc1ccc(S(=O)(=O)N2CCCCN3[C@H](CO)[C@H](c4ccc(C#CCC(C)C)cc4)[C@@H]3C2)cc1	.	-5	9	2	.	26
C[C@@H]1CCCCO[C@@H](CN(C)Cc2ccc(C(=O)Nc3ccccc3N)cc2)[C@@H](C)CN([C@H](C)CO)C(=O)c2cc(NS(=O)(=O)c3cn(C)cn3)ccc2O1	.	-4	5	-1	.	-8
O=P(OC1CCCCC1)(OC1CCCCC1)C(O)c1c(Cl)cccc1Cl (stereo not drawn)	-15	-6	.	.	59*	.
O=C(OCc1ccccc1F)c1cc([N+](=O)[O-])ccc1N1CCOCC1	5	2	7	-3	-1	5
Cc1ccccc1[C@H](NC1c2ccccc2C=Cc2ccccc21)P(=O)(c1ccccc1)c1ccccc1	10	.	13	0	86*	50
Cc1oc2ccc(O)cc2c1C(=O)c1ccc(Cl)cc1	-3	.	.	.	13	-90
Cc1ccc(S(=O)(=O)N(C)C[C@@H]2Oc3ccc(NS(=O)(=O)c4ccccc4)cc3CC(=O)N([C@H](C)CO)C[C@@H]2C)cc1	.	-4	4	-1	100*[16.7 µM]	2
COc1cc(OC)c2c(-c3cccc(-c4cccc(C)c4)c3)cc(=O)oc2c1	.	-60	54*	5	24	27
COC(=O)[C@]12CCCCC=C1N(CCC1=CCCCC1)C(=O)[C@H](CC(=O)N1CCN(C(=O)c3ccco3)CC1)C2	12	.	3	-2	12	79*
O=C(c1ccc(S(=O)(=O)Nc2ccc(F)cc2)cc1)N1CCN(C(=O)c2ccco2)CC1	2	2	.	.	73*	.
C[C@@H](NC(=O)[C@@H]1[C@@H](CO)[C@@H]2Cn3c(cccc3=O)[C@@H]2N1CC1CCCC1)c1ccccc1	-2	.	22	.	.	.
CCCNC(=O)Nc1ccc2c(c1)C(=O)N(C)C[C@H](OC)[C@H](C)CN(C(=O)C1CCCCC1)[C@H](C)CO2	.	32	8	2	1[16.7 µM]	11
Cc1ccc(S(=O)(=O)Nc2ccc3c(c2)C(=O)N([C@@H](C)CO)C[C@H](C)[C@H](CN(C)S(=O)(=O)c2ccc(C)cc2)OCCCC[C@@H](C)O3)cc1	6	-4	11	9.1*	-38[16.7 µM]	2
